# Results published in ChEMBL document CHEMBL1123146, “Design, synthesis, and evaluation of omega-iodovinyl- and omega-iodoalkyl-substituted methyl-branched long-chain fatty acids” (J Med Chem, 1985).
# Key:
# Rattus norvegicus [1] = test: Concentration was measured in liver tissue f unfasted Fischer 344 rats administered intravenously after 30 minute (radiolabeled with [123I]-; assay type: ADME, organism-based; conditions: in vivo, iv, 0.5 h
# Rattus norvegicus [2] = test: Concentration was measured in liver tissue of unfasted Fischer 344 rats administered intravenously after 4 hr (radiolabeled with [123I]-; assay type: ADME, organism-based; conditions: in vivo, iv
# Rattus norvegicus [3] = test: Concentration was measured in liver tissue of unfasted Fischer 344 rats administered intravenously after 5 minute (radiolabeled with [123I]-; assay type: ADME, organism-based; conditions: in vivo, iv, 5 min
# Rattus norvegicus [4] = test: Concentration was measured in lungs tissue of unfasted Fischer 344 rats administered intravenously after 4 hr (radiolabeled with [125I]-; assay type: ADME, organism-based, Lung; conditions: in vivo, iv
# Rattus norvegicus [5] = test: Concentration was measured in heart tissue of unfasted Fischer 344 rats administered intravenously after 4 hr (radiolabeled with [123I]-; assay type: ADME, organism-based; conditions: in vivo, iv
# Rattus norvegicus [6] = test: Concentration was measured in kidney tissue of unfasted Fischer 344 rats administered intravenously after 5 minute (radiolabeled with [125I]-; assay type: ADME, organism-based; conditions: in vivo, iv, 5 min
# Summary of the method: (§1)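 Female Fischer 344 rats, 10-12 weeks old, 170-200 g, with food and water ad libitum. The 125I-fatty acid was taken up in ethanol, added dropwise to stirred 6% BSA at ~40 °C (final ethanol 10%), filtered, and given as 0.5 mL via lateral tail vein under ether anesthesia. Rats were killed by cervical fracture; blood was taken by cardiac puncture. Organs were rinsed, blotted, weighed and gamma-counted against injectate standards to give %ID/g. Five rats per time point.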
# Rattus norvegicus [7] = test: Concentration was measured in kidney tissue of unfasted Fischer 344 rats administered intravenously after 60 minute (radiolabeled with [123I]-; assay type: ADME, organism-based; conditions: in vivo, iv, 1 h
# Rattus norvegicus [8] = test: Concentration was measured in blood tissue of unfasted Fischer 344 rats administered intravenously after 5 minute (radiolabeled with [125I]-; assay type: ADME, organism-based; conditions: in vivo, iv, 5 min; summary of the method: as §1
# Rattus norvegicus [9] = test: Concentration was measured in mean heart/blood tissue of unfasted Fischer 344 rats administered intravenously after 4 hr (radiolabeled with [125I]-; assay type: ADME, organism-based; conditions: other tissue, iv
# Rattus norvegicus [10] = test: Concentration was measured in tissue of unfasted Fischer 344 rats administered intravenously after 60 minute (radiolabeled with [123I]-; assay type: ADME, organism-based; conditions: in vivo, iv, 1 h
# Rattus norvegicus [11] = test: Concentration was measured in blood tissue of unfasted Fischer 344 rats administered intravenously after 30 minute (radiolabeled with [125I]-; assay type: ADME, organism-based; conditions: in vivo, iv, 0.5 h, in the assay text read “fasted” for “unfasted”
# Rattus norvegicus [12] = test: Concentration was measured in liver tissue of fasted Fischer 344 rats administered intravenously after 4 hr (radiolabeled with [125I]-; conditions: in vivo, iv
# Rattus norvegicus [13] = test: Concentration was measured in mean heart/blood tissue of fasted Fischer 344 rats administered intravenously after 5 minute (radiolabeled with [125I]-; conditions: in vivo, iv, 5 min
# Rattus norvegicus [14] = test: Concentration was measured in mean heart/blood tissue of fasted Fischer 344 rats administered intravenously after 60 minute (radiolabeled with [125I]-; conditions: in vivo, iv, 1 h
# Rattus norvegicus [15] = test: Concentration was measured in mean heart/blood tissue of fasted Fischer 344 rats administered intravenously after 30 minute (radiolabeled with [125I]-; conditions: in vivo, iv, 0.5 h
structure (smiles),measurement,setting,value
CC(CCCCCCCCCCCCCC/C=C/I)CC(=O)O.O=C(O)CCCCCCCCCCCCCCCC/C=C/I (stereo not given),Distribution,Rattus norvegicus [1],3.49%
same,Distribution,Rattus norvegicus [2],1.83%
same,Distribution,Rattus norvegicus [3],4.87%
same,Distribution,Rattus norvegicus [4],0.81%
same,Distribution,Rattus norvegicus [5],0.59%
same,Distribution,Rattus norvegicus [6],1.06%
same,Distribution,Rattus norvegicus [7],0.96%
same,Distribution,Rattus norvegicus [8],0.91%
same,Distribution,Rattus norvegicus [9],2.6%
same,Distribution,Rattus norvegicus [10],2.62%
same,Distribution,Rattus norvegicus [11],0.77%
same,Distribution,Rattus norvegicus [12],1.11%
same,Distribution,Rattus norvegicus [13],5.4%
same,Distribution,Rattus norvegicus [14],4.1%
same,Distribution,Rattus norvegicus [15],4.3%
